Assay results taken from ChEMBL document CHEMBL1687889, “Antitumor agents. 284. New desmosdumotin B analogues with bicyclic B-ring as cytotoxic and antitubulin agents” (J Med Chem, 2011).
Calls of active or inactive are those of the source. The rule behind the calls is not given here.

Key:
A549 [1] = assay: Antiproliferative activity against human A549 cells after 3 days by sulforhodamine B assay; type: functional; conditions: A549, 72 h
Outline: (§1)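 Cells grown in RPMI-1640 with 25 mM HEPES, 0.25% sodium bicarbonate, 10% FBS and 100 μg/mL kanamycin. Exposed to compound for 3 days, with at most 0.5% v/v DMSO. Attached cells fixed in cold 50% TCA, stained with 0.4% sulforhodamine B, and the bound dye solubilized. A562 read. GI50 is the concentration giving a 50% absorbance drop versus untreated cells.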

KB [2] = assay: Antiproliferative activity against human KB cells after 3 days by sulforhodamine B assay; type: functional; conditions: 72 h; outline: as §1
[3] = Antiproliferative activity against human KBVIN cells after 3 days by sulforhodamine B assay; type: functional; conditions: 72 h; outline: as §1
MCF7 [4] = assay: Antiproliferative activity against human MCF7 cells after 3 days by sulforhodamine B assay; type: functional; conditions: MCF7, 72 h
PC-3 [5] = assay: Antiproliferative activity against human PC3 cells at 20 ug/ml after 3 days by sulforhodamine B assay; type: functional, cell-based
HCT-8 [6] = assay: Antiproliferative activity against human HCT8 cells after 3 days by sulforhodamine B assay; type: functional; conditions: HCT-8, 72 h; outline: as §1
HepG2 [7] = assay: Antiproliferative activity against human HepG2 cells at 20 ug/ml after 3 days by sulforhodamine B assay; type: functional, cell-based
A549 [8] = assay: Inhibition of spindle formation in human A549 cells after 24 hs by DAPI staining; type: functional, cell-based
Outline: (§2)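 A549 cells held in chamber slides 12 h, then exposed to compound (0.1 nM) or DMSO for 24 h at 37 °C; fixed in 4% paraformaldehyde/PBS, permeabilized with 0.5% Triton X-100, stained with anti-α-tubulin monoclonal plus FITC secondary and DAPI for nuclei; microtubules and mitotic spindles scored by fluorescence microscopy. Comparators: colchicine 100 nM, paclitaxel 1.5 nM, doxorubicin 500 nM.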

A549 [9] = assay: Inhibition of microtubule polymerization in human A549 cells after 24 hs by immunofluorescence staining; type: cell-based; outline: as §2
PC-3 [10] = assay: Antiproliferative activity against human PC3 cells after 3 days by sulforhodamine B assay; type: functional; conditions: PC-3, 72 h
[11] = Displacement of [3H]colchicine from tubulin at 5 uM for 10 mins
Outline: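 1.0 μM tubulin incubated with 5.0 μM [3H]colchicine and 5.0 μM inhibitor for 10 min at 37 °C, when control samples reach about 40–60% of maximal colchicine binding. Result given as percent inhibition of colchicine binding.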

[12] = Inhibition of tubulin assembly after 20 mins by turbidimetric assay
Outline: (§3)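 Turbidimetry at 350 nm. 10 μM (1.0 mg/mL) tubulin preincubated with compound for 15 min at 30 °C without GTP, then chilled, and 0.4 mM GTP added. Turbidity followed for 20 min at 30 °C after a temperature jump from 0 °C. IC50 is the concentration halving the turbidity increase relative to control.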

HepG2 [13] = assay: Antiproliferative activity against human HepG2 cells after 3 days by sulforhodamine B assay; type: functional; conditions: HepG2, 72 h
Outline: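 Sulforhodamine B assay over 3 days in culture, with at most 0.5% v/v DMSO. Attached cells fixed in cold 50% TCA, stained with 0.4% SRB, and the dye solubilized. Absorbance read at 562 nm. GI50 is the concentration causing a 50% fall in absorbance relative to untreated cells.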

KBVIN = assay: Antiproliferative activity against human KBVIN cells at 20 ug/ml after 3 days by sulforhodamine B assay; type: functional, cell-based
MCF7 [14] = assay: Antiproliferative activity against human MCF7 cells at 20 ug/ml after 3 days by sulforhodamine B assay; type: functional, cell-based
HCT-8 [15] = assay: Antiproliferative activity against human HCT8 cells at 20 ug/ml after 3 days by sulforhodamine B assay; type: functional, cell-based
A549 [16] = assay: Antiproliferative activity against human A549 cells at 20 ug/ml after 3 days by sulforhodamine B assay; type: functional, cell-based
KB [17] = assay: Antiproliferative activity against human KB cells at 20 ug/ml after 3 days by sulforhodamine B assay; type: functional, cell-based
[18] = Partial inhibition of tubulin assembly after 20 mins at 4 uM by turbidimetric assay; outline: as §3
[19] = Binding affinity to tubulin at 40 uM
DU-145 = assay: Antiproliferative activity against human DU145 cells after 3 days by sulforhodamine B assay; type: functional; conditions: DU-145, 72 h

SMILES	GI50 (A549 [1]) [µM]	GI50 (KB [2]) [µM]	GI50 [3] [µM]	Activity (PC-3 [5])	GI50 (HCT-8 [6]) [µM]	Activity (HepG2 [7])	GI50 (PC-3 [10]) [µM]	inhibition [11] [%]	GI50 (HepG2 [13]) [µM]	Activity (KBVIN)	Activity (MCF7 [14])	Activity (HCT-8 [15])	Activity (A549 [16])	Activity (KB [17])	also measured
CCC1=C(O)c2c(oc(-c3cccc4ccccc34)c(Br)c2=O)C(CC)(CC)C1=O	25.6	6.41	12	inactive	13.9	inactive									GI50 (MCF7 [4]): 24.6 µM
COc1cc2c(c(OC)c1OC)-c1ccc(OC)c(=O)cc1[C@@H](NC(C)=O)CC2															inhibition (A549 [8]): Active; inhibition (A549 [9]): Active
CCC1=C(O)c2c(oc(-c3csc4ccccc34)cc2=O)C(CC)(CC)C1=O	0.06	0.08	0.07		0.13		0.16	78	0.13						inhibition (A549 [8]): Active; IC50 ([12]; read-out: IC50): 2 µM; inhibition (A549 [9]): Active; GI50 (MCF7 [4]): 0.11 µM
CCC1=C(O)c2c(oc(-c3c4ccccc4cc4ccccc34)cc2=O)C(CC)(CC)C1=O				inactive		inactive				inactive	inactive	inactive	inactive	inactive	
CCC1=C(O)c2c(oc(-c3ccc4ccccc4c3)cc2=O)C(CC)(CC)C1=O	1.16	1.03	1.16		1.29		2.58	29	1.55						GI50 (MCF7 [4]): 1.42 µM; inhibition [18]: Active
CCC1=C(O)c2c(oc(-c3cccc4c3oc3ccccc34)cc2=O)C(CC)(CC)C1=O				inactive		inactive				inactive	inactive	inactive	inactive	inactive	
CCC1=C(O)c2c(oc(-c3ccccc3)cc2=O)C(CC)(CC)C1=O [6,8,8-TRIETHYL DESMOSDUMOTIN B]			1.07	inactive		inactive					inactive	inactive	inactive	inactive	IC50 [12]: Not Active; Activity [19]: inactive
CCC1=C(O)c2c(oc(-c3c(OC)c(OC)cc4ccccc34)cc2=O)C(CC)(CC)C1=O			35.7									inactive	inactive	inactive	
CCC1=C(O)c2c(oc(-c3ccc(OC)c4ccc(OC)cc34)cc2=O)C(CC)(CC)C1=O				inactive		inactive				inactive	inactive	inactive	inactive	inactive	
CCC1=C(O)c2c(oc(-c3c(C)sc4ccccc34)cc2=O)C(CC)(CC)C1=O	1.35	0.61	0.76		2.7		90.7	38	2.03						GI50 (DU-145): 3.92 µM; IC50 ([12]; read-out: IC50): 3.4 µM
CC1=C(O)C(C)(C)c2oc(-c3ccccc3)cc(=O)c2C1=O [DESMOTUMOTIN B]			13.5	inactive		inactive					inactive	inactive	inactive	inactive	
CCC1=C(O)c2c(oc(-c3ccc4c(c3)c3ccccc3n4CC)cc2=O)C(CC)(CC)C1=O				inactive		inactive				inactive	inactive	inactive	inactive	inactive	
CCC1=C(O)c2c(oc(-c3c(O)ccc4sccc34)cc2=O)C(CC)(CC)C1=O	3.17	0.76	0.78		3.66		21.5	52	1.02						GI50 (DU-145): 1.12 µM; IC50 ([12]; read-out: IC50): 3.4 µM
